Calls of active or inactive are those of the source. The calls are words filed in the database; no cut-off is given here.
Experiments:
Homo sapiens [1] = species on record: Homo sapiens; test: Selectivity ratio of IC50 for human recombinant His-tagged MGL expressed in Escherichia coli BL21 DE3 cells to IC50 for human recombinant MBP-tagged FAAH expressed in Escherichia coli cells by fluorescence based assay
[2] = target: Cannabinoid receptor 2 (Mus musculus) (UniProt P47936); test: Displacement of [3H]CP55940 from mouse CB2 receptor expressed in HEK293 cells by competition-equilibrium binding analysis; format: cell-based
Summary of the method: (§1)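 HEK293 cell membranes expressing mouse or human CB2; competition-equilibrium binding against [3H]CP-55,940.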

Monoglyceride lipase = target: T1, Monoglyceride lipase (Homo sapiens, UniProt Q99685); test: Inhibition of human recombinant His-tagged MGL expressed in Escherichia coli BL21 DE3 cells using AHMMCE as substrate preincubated with enzyme for 15 mins followed by substrate addition and measured after every 15 mins for 3 hrs by fluorescence based assay
T1 sequence (Q99685 whole entry): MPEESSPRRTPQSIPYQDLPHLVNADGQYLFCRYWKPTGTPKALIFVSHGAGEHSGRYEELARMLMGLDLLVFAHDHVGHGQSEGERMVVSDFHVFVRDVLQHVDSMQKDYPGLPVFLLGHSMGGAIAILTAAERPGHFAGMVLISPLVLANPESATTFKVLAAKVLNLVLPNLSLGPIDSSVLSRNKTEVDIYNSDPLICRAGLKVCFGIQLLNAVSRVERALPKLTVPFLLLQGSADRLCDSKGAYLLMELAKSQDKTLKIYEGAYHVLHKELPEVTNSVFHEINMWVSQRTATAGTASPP
Summary of the method: (§2)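 Fluorescent enzyme assay in throughput format. Human recombinant FAAH or purified rat FAAH used arachidonoyl 7-amino-4-methylcoumarin amide as substrate; human recombinant MGL was run by a similar fluorometric procedure.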

[3] = Stability in mouse liver microsomes assessed as half life; format: ADME, Microsome
Summary of the method: (§3)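 Stability assessed as half-life in human, rat and mouse plasma and gastric fluid, and in human, rat and mouse liver microsomal preparations.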

[4] = Stability in human gastric fluid assessed as half life; format: ADME, tissue-based, Gastric juice; summary of the method: as §3
[5] = Stability in rat liver microsomes assessed as half life; format: ADME, Microsome; summary of the method: as §3
[6] = target: T2, Fatty-acid amide hydrolase 1 (Homo sapiens, UniProt O00519); test: Inhibition of human recombinant MBP-tagged FAAH expressed in Escherichia coli cells using AAMCA as substrate incubated for 15 mins followed by substrate addition and measured after every 20 mins for 4 hrs by fluorescence based assay; summary of the method: as §2
T2 sequence (O00519 whole entry): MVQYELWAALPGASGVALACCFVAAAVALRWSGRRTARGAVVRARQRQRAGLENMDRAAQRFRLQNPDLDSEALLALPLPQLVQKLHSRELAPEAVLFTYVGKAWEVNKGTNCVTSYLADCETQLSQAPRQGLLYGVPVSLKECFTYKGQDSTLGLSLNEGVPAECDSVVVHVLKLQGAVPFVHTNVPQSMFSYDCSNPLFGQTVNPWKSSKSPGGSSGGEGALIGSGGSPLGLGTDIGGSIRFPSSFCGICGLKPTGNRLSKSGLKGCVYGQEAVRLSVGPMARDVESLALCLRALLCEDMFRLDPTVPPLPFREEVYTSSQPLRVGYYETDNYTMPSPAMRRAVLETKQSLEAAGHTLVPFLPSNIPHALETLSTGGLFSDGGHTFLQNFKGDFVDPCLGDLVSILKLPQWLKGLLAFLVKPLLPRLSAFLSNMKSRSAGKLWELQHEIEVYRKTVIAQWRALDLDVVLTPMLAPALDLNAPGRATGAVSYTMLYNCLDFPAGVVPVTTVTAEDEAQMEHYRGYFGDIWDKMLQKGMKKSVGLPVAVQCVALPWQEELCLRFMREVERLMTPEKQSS

[7] = Stability in mouse gastric fluid assessed as half life; format: ADME, tissue-based, Gastric juice; summary of the method: as §3
[8] = target: Cannabinoid receptor 1 (Rattus norvegicus) (UniProt P20272); test: Displacement of [3H]CP55940 from CB1 receptor in rat brain by competition-equilibrium binding analysis
Target sequence in this assay (P20272 whole entry, looked up): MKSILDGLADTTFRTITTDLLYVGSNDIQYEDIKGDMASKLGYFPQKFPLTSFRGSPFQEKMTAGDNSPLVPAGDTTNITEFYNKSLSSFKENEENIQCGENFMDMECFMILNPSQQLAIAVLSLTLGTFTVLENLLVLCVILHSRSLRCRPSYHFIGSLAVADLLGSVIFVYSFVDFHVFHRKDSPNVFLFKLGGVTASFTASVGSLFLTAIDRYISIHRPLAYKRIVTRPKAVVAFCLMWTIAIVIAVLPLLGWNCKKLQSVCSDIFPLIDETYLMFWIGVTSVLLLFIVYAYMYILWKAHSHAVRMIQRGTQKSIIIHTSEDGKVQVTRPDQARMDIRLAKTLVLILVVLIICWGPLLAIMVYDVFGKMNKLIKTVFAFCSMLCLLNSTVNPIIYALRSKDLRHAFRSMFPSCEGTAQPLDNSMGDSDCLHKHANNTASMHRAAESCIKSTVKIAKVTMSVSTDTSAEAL

[9] = target: Cannabinoid receptor 1 (Rattus norvegicus) (UniProt P20272); test: Displacement of [3H]CP55940 from CB1 receptor in rat brain by competition-equilibrium binding analysis; format: tissue-based
Summary of the method: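 Rat brain membranes as CB1 source; competition-equilibrium binding against [3H]CP-55,940.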
Target sequence in this assay (P20272 whole entry): as the sequence (P20272 whole entry, looked up) above

[10] = Stability in rat plasma assessed as half life; format: ADME, cell-free; summary of the method: as §3
[11] = target: Cannabinoid receptor 2 (Homo sapiens) (UniProt P34972); test: Displacement of [3H]CP55940 from human CB2 receptor expressed in HEK293 cells by competition-equilibrium binding analysis; format: cell-based; summary of the method: as §1
[12] = Stability in rat gastric fluid assessed as half life; format: ADME, tissue-based, Gastric juice; summary of the method: as §3
[13] = target: T3, Fatty-acid amide hydrolase 1 (Rattus norvegicus, UniProt P97612); test: Inhibition of rat recombinant His/GST-tagged FAAH expressed in Escherichia coli cells using AAMCA as substrate incubated for 15 mins followed by substrate addition and measured after every 20 mins for 4 hrs by fluorescence based assay; summary of the method: as §2
T3 sequence (P97612 whole entry): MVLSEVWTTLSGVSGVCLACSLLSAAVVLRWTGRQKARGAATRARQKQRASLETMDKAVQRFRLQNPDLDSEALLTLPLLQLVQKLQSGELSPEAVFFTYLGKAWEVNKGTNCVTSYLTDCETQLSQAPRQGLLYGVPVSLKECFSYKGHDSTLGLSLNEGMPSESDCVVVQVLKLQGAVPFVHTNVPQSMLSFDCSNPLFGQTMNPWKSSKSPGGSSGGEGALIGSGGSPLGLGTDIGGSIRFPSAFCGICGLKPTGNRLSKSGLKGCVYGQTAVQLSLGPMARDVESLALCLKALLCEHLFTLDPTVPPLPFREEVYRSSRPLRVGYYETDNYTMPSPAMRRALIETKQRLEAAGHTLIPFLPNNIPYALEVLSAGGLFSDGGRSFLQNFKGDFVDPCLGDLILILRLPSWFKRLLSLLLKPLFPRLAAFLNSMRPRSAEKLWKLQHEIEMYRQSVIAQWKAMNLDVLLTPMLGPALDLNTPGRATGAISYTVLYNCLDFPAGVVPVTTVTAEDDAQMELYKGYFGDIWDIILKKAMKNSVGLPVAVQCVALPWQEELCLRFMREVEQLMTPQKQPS

[14] = Selectivity ratio of IC50 for human recombinant His-tagged MGL expressed in Escherichia coli BL21 DE3 cells to IC50 for rat recombinant His/GST-tagged FAAH expressed in Escherichia coli cells by fluorescence based assay
[15] = Stability in human plasma assessed as half life; format: ADME, cell-free; summary of the method: as §3
[16] = Stability in human liver microsomes assessed as half life; format: ADME, Microsome; summary of the method: as §3
[17] = Stability in mouse plasma assessed as half life; format: ADME, cell-free; summary of the method: as §3
Homo sapiens [18] = species on record: Homo sapiens; test: Selectivity ratio of IC50 for human full length ABHD6 expressed in Escherichia coli cells to IC50 for human recombinant MBP-tagged FAAH expressed in Escherichia coli cells by fluorescence based assay
[19] = Selectivity ratio of IC50 for human full length ABHD6 expressed in Escherichia coli cells to IC50 for rat recombinant His/GST-tagged FAAH expressed in Escherichia coli cells by fluorescence based assay

Chain of Cannabinoid receptor 2 (Homo sapiens) (P34972 whole entry): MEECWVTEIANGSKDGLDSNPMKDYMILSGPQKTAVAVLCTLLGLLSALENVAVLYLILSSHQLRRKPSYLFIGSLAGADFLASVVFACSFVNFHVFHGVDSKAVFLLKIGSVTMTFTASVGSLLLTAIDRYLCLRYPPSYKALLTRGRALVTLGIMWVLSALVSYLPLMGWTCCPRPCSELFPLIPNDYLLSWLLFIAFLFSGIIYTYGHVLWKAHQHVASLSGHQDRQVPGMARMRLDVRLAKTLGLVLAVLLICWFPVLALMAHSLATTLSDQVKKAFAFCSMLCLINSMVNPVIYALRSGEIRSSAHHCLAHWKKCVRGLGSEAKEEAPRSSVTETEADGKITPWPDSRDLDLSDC
Chain of Cannabinoid receptor 2 (Mus musculus) (P47936 whole entry): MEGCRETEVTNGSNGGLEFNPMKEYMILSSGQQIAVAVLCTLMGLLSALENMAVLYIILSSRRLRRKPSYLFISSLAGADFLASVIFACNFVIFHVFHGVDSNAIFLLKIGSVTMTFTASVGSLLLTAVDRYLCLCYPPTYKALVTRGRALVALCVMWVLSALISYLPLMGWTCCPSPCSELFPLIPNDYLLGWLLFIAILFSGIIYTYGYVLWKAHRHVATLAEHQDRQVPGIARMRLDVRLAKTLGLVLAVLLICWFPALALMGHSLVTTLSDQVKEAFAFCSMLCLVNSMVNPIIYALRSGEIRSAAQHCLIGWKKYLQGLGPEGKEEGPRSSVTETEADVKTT

SMILES | Ratio IC50 (Homo sapiens [1]) | Activity [2] | IC50 (Monoglyceride lipase) [nM] | half-life [3] [min] | half-life [4] [min] | half-life [5] [min] | IC50 [6] [nM] | half-life [7] [min] | Activity [8] | Activity [9] | half-life [10] [min] | Activity [11] | half-life [12] [min] | IC50 [13] [nM] | Ratio IC50 [14] | half-life [15] [min] | half-life [16] [min] | half-life [17] [min] | Ratio IC50 (Homo sapiens [18]) | Ratio IC50 [19]
O=C(Oc1cccc(N2CCS(=O)(=O)CC2)c1)N1CCN(c2ccccc2)CC1 | > 1000 | inactive | > 1000 | 15 to 25 | > 60 | 15 to 25 | 15 | > 60 | inactive | inactive | > 60 | inactive | > 60 | 8 | > 1000 | > 60 | 15 to 25 | > 60 | > 1000 | > 1000
C[C@H]1CN(c2ccc(F)cc2)CCN1C(=O)Oc1cccc(N2CCS(=O)(=O)CC2)c1 | > 1000 | inactive | > 1000 | – | – | – | 72.9 | – | inactive | inactive | – | inactive | – | 40.5 | > 1000 | – | – | – | > 1000 | > 1000
O=C(Oc1cccc(N2CCS(=O)(=O)CC2)c1)N1C[C@H]2C[C@@H]1CN2c1ccc(F)cc1 | > 1000 | inactive | > 1000 | – | – | – | 20.3 | – | inactive | inactive | – | inactive | – | 17.1 | > 1000 | – | – | – | > 1000 | > 1000
CN1CCN(c2cccc(OC(=O)N3CCC(c4ccc(F)cc4)CC3)c2)CC1 | > 1000 | inactive | > 1000 | 15 to 25 | > 60 | 15 to 25 | 33.2 | > 60 | inactive | inactive | > 60 | inactive | > 60 | 9.4 | > 1000 | > 60 | 15 to 25 | > 60 | > 1000 | > 1000
O=C(Oc1cccc(N2CCS(=O)(=O)CC2)c1)N1CCN(c2ccc(F)cc2)CC1 | > 1000 | inactive | > 1000 | – | – | – | 20.5 | – | inactive | inactive | – | inactive | – | 12.5 | > 1000 | – | – | – | > 1000 | > 1000
O=C(Oc1cccc(N2CCCCC2)c1)N1CCC(c2ccc(F)cc2)CC1 | > 1000 | inactive | > 1000 | 15 to 25 | > 60 | 15 to 25 | 40 | > 60 | inactive | inactive | > 60 | inactive | > 60 | 6.8 | > 1000 | > 60 | 15 to 25 | > 60 | > 1000 | > 1000
O=C(Oc1cccc(N2CCS(=O)(=O)CC2)c1)N1CCC(c2ccncc2)CC1 | > 1000 | inactive | > 1000 | – | – | – | 132 | – | inactive | inactive | – | inactive | – | 75.5 | > 1000 | – | – | – | > 1000 | > 1000
Cc1ccccc1C1CCN(C(=O)Oc2cccc(N3CCS(=O)(=O)CC3)c2)CC1 | > 1000 | inactive | > 1000 | – | – | – | 15.9 | – | inactive | inactive | – | inactive | – | 10.3 | > 1000 | – | – | – | > 1000 | > 1000
O=C(Oc1cccc(N2CCS(=O)(=O)CC2)c1)N1CCN(c2ccccn2)CC1 | > 1000 | inactive | > 1000 | – | – | – | – | – | inactive | inactive | – | inactive | – | 102 | > 1000 | – | – | – | > 1000 | > 1000
O=C(Oc1cccc(N2CCS(=O)(=O)CC2)c1)N1CCC(O)(c2ccccc2)CC1 | > 1000 | inactive | > 1000 | – | – | – | 172 | – | inactive | inactive | – | inactive | – | 78.1 | > 1000 | – | – | – | > 1000 | > 1000
CN(C)c1ccc(C2CCN(C(=O)Oc3cccc(N4CCOCC4)c3)CC2)cc1 | > 1000 | inactive | > 1000 | – | – | – | 31 | – | inactive | inactive | – | inactive | – | 14.7 | > 1000 | – | – | – | > 1000 | > 1000
Cc1noc(C2CCN(C(=O)Oc3cccc(N4CCS(=O)(=O)CC4)c3)CC2)n1 | > 1000 | inactive | > 1000 | – | – | – | 147 | – | inactive | inactive | – | inactive | – | 120 | > 1000 | – | – | – | > 1000 | > 1000
N#Cc1ccc(N2CCN(C(=O)Oc3cccc(N4CCS(=O)(=O)CC4)c3)CC2)cc1 | > 1000 | inactive | > 1000 | – | – | – | 89.3 | – | inactive | inactive | – | inactive | – | 62.7 | > 1000 | – | – | – | > 1000 | > 1000
